Screening data deposited in PubChem BioAssay by Broad Institute.
IDH1 R132H inh – inhibitors of IDH1 R132H reductase, primary screen, biochemical, plate reader, single point; diaphorase/resazurin fluorescence, 60 min; inhibition, % at 10 µM; hit rate 0.18% among 70,000; AID 624101, 2012; in the data active = inhibition above about 34%; inconclusive = no clear call, values can overlap the other calls; inactive = below about 11%
Target sequence (O75874 whole entry R132H): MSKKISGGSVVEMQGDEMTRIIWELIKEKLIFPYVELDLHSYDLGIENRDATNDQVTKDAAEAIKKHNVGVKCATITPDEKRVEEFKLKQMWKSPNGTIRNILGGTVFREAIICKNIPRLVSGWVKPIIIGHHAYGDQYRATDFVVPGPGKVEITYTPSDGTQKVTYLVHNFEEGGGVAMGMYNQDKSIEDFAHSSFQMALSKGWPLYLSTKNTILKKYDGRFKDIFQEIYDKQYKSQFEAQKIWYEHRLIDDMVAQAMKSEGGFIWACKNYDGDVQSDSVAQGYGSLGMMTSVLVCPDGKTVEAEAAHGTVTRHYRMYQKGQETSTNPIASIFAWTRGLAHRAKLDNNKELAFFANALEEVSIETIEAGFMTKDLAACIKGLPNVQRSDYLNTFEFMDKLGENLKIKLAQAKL
KDM4C inh – inhibitors of GASC-1 (KDM4C) histone demethylase, primary screen, biochemical, single concentration HTS; Lysine-specific demethylase 4C (Homo sapiens), Q9H3R0; AID 720574, 2013; hit rate 0.15% among 96,000; inhibition, % at 12.5 µM; GST-KDM4C 2-372, H3K9me3 peptide, LANCE TR-FRET;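 active = mean replicate inhibition above about 25%, with at least 55% of replicates also reaching it, limit read from the data, passing the limit was not always enough; inconclusive = only one of those two conditions met; inactive = neither condition met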
Target sequence (Q9H3R0 2-372 limits assumed): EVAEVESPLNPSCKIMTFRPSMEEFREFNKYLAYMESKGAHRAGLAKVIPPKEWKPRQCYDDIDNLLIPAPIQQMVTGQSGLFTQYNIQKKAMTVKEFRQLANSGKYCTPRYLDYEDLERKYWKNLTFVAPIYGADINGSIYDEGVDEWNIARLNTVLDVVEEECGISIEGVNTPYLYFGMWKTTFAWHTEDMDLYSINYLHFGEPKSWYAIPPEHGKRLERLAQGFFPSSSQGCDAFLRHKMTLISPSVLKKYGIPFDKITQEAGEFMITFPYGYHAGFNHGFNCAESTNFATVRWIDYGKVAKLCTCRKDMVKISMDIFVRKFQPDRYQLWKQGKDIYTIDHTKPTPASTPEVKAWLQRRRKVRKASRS
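reagent = H3K9me3 peptide substrate, Fe(II), 2-oxoglutarate | system = GST-tagged GASC-1 (JMJD2C) catalytic fragment, aa 2-372 | amount = enzyme final amount 10 nM | read-out = Fall in 671/618 emission ratio as inhibition | medium = HEPES buffer, pH 7.5, plus ascorbate | schedule = 30 min reaction, 60 min detection, RT | measured by = LANCE TR-FRET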
T cruzi growth-1 – T. cruzi intracellular proliferation inhibitors, primary screen, cell-based, beta-gal Tulahuen parasites, NIH3T3 host, luminescence. T. cruzi beta-gal in NIH3T3, GalScreen luminescence, 90 h. inhibition, % at 8.34 µM. hit rate 5.9% among 77,000;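 active = mean inhibition above about 93%, with at least 55% of replicates each passing it, limit read from the data, passing the limit was not always enough; inconclusive = only one of those two conditions holds; inactive = neither condition holds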
T cruzi growth-2 – T. cruzi intracellular proliferation inhibitors, confirmation, cell-based, NIH3T3 host, beta-gal parasite, luminescence, cherry-pick. inhibition, % at 8.35 µM. AID 651739, 2012. hit rate 72% among 5,600. T. cruzi beta-gal in NIH3T3, GalScreen luminescence, 90 h. shares compounds with T cruzi growth-1;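 active = mean replicate inhibition above about 95% and at least 55% of replicates individually reaching it, limit read from the data; inconclusive = only one of the two criteria is met; inactive = neither criterion is met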
T cruzi growth-3 – inhibitors of intracellular T. cruzi replication, confirmation, NIH3T3 host cells, beta-gal parasites, cherry-pick, set 2. shares compounds with T cruzi growth-1. T. cruzi beta-gal in NIH3T3, GalScreen luminescence, 90 h. inhibition, % at 2.09 µM. hit rate 21% among 5,600. AID 651740, 2012;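 active = mean inhibition above about 95%, with at least 55% of replicates also reaching it, limit read from the data; inconclusive = meets just one of the two conditions; inactive = meets neither condition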
NIH3T3 tox – cytotoxicity in mouse NIH/3T3 fibroblasts, confirmation, cytotoxicity control for T. cruzi proliferation inhibitor project, cell-based, cherry-pick, single point. shares compounds with T cruzi growth-1. NIH/3T3 viability, CellTiter-Glo ATP luminescence, 90 h. cytotoxicity (signal decrease), % at 8.35 µM. hit rate 14% among 5,600. AID 651742, 2012;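 active = mean signal decrease across replicates above about 35% based on untreated-well scatter, with enough replicates individually passing, limit read from the data; inconclusive = no rule stated though some were filed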
NIH3T3 tox 2 – NIH/3T3 fibroblast cytotoxicity, confirmation, cytotoxicity control, cell-based, cherry-pick, single point, set 2. shares compounds with T cruzi growth-1. NIH/3T3 viability, CellTiter-Glo ATP luminescence, 90 h. inhibition, % at 24.9 µM. hit rate 56% among 5,600;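 active = mean loss of cell viability signal at or above a set limit, and enough replicates individually reaching it; inconclusive = meets only the mean limit or only the replicate share; inactive = meets neither condition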
Numbers stand for hits; – = inactive; ? = inconclusive; · = not tested or not shown; ! = a repeat was not active. Shown is part of a subset that was picked to be rich in hits.

SMILES | IDH1 R132H inh | KDM4C inh | T cruzi growth-1 | T cruzi growth-2 | T cruzi growth-3 | NIH3T3 tox | NIH3T3 tox 2
CC(C)OC(=O)CSc1nc(-c2ccccc2)cc(C(F)(F)F)c1C#N | – | · | · | · | · | · | ·
C[C@H](CO)N1C[C@H](C)[C@H](CN(C)C(=O)c2ccncc2)Oc2cc(/C=C/c3ccccc3)ccc2S1(=O)=O | – | – | 103 | 97 | – | – | 59
Cc1ccc(-c2ccc3c(c2)O[C@H](CN(C)C(=O)NC(C)C)[C@@H](C)CN([C@@H](C)CO)S3(=O)=O)cc1 | – | – | – | · | · | · | ·
C[C@@H]1CCCCO[C@H](CN(C)C(=O)NC2CCCCC2)[C@H](C)CN([C@H](C)CO)C(=O)c2cc(NS(=O)(=O)c3ccccc3)ccc2O1 | · | – | 105.6 | – | – | – | –
CC(C)NC(=O)N(C)C[C@@H]1Oc2cc(-c3ccncc3)ccc2S(=O)(=O)N([C@@H](C)CO)C[C@@H]1C | – | – | 102.7 | – | – | – | –
C[C@@H]1CN([C@H](C)CO)C(=O)c2cccc(NC(=O)c3nc4ccccc4s3)c2O[C@@H]1CN(C)Cc1ccc(-c2ccccc2)cc1 | – | – | 111 | 107 | – | – | –
C[C@H](CO)N1C[C@H](C)[C@@H](CN(C)C(=O)NC2CCCCC2)OCCCC[C@H](C)Oc2ccc(NC(=O)Nc3ccc(C(F)(F)F)cc3)cc2C1=O | · | – | – | · | · | · | ·
Cc1ccc(C2=NN(C(=O)CCC(=O)O)C(c3ccc(F)cc3)C2)cc1 (stereo unspecified) | – | · | · | · | · | · | ·
O=C(NCCN1CCCCC1)[C@@H]1N[C@@H]2c3ccc(-c4ccncc4)c(=O)n3C[C@@H]2[C@H]1CO | · | – | 101 | – | – | – | –
O=C(Nc1cccs1)Nc1nnc(C2CC2)s1 | – | · | · | · | · | · | ·
N#C[C@H]1[C@H](c2ccc(C#Cc3ccccc3F)cc2)[C@@H](CO)N1C(=O)C1CC1 | · | – | 102 | 100 | 100 | – | –
C[C@H](CO)N1C[C@H](C)[C@@H](CN(C)S(=O)(=O)c2ccc(Cl)cc2)Oc2c(NC(=O)CCCCCC(=O)Nc3ccccc3N)cccc2C1=O | · | – | 103 | 109 | – | – | –
CCCNC(=O)N1[C@H](C#N)[C@@H](c2ccc(-c3cccc(OC)c3)cc2)[C@@H]1CO | · | – | – | · | · | · | ·
Cc1ccc(NC(=O)CSc2nnc(N)s2)c(Br)c1 | – | · | · | · | · | · | ·
C[C@@H]1CCCCO[C@H](CN(C)Cc2ccncc2)[C@H](C)CN([C@H](C)CO)C(=O)c2cc(NS(C)(=O)=O)ccc2O1 | – | – | – | · | · | · | ·
OC[C@H]1[C@H](c2ccc(-c3ccccc3F)cc2)[C@@H]2CN(Cc3cccnc3)CCCCN12 | · | – | – | · | · | · | ·
O=C(Cc1ccncc1)N1CC[C@@H]2[C@@H](CO)Nc3ccc(-c4cccc(F)c4)cc3[C@@H]21 | · | – | · | · | · | · | ·
C[C@@H]1CN([C@H](C)CO)S(=O)(=O)c2ccc(C#CC3CC3)cc2O[C@@H]1CN(C)Cc1ccccc1F | – | – | – | · | · | · | ·
C[C@H]1CN([C@@H](C)CO)S(=O)(=O)c2ccc(C#CCN(C)C)cc2O[C@H]1CN(C)Cc1ccccn1 | – | – | 92 | ? | – | – | ?
C[C@@H]1CCCCO[C@H](CN(C)CC2CCCCC2)[C@H](C)CN([C@@H](C)CO)C(=O)c2cc(NC(=O)Nc3ccccc3)ccc2O1 | · | – | – | · | · | · | ·
O=C(C1CC1)N1CC[C@@H]2[C@@H](CO)Nc3ccc(-c4cccc(F)c4)cc3[C@@H]21 | · | – | 109.2 | 100.8 | – | – | 26.4
C[C@@H]1CN([C@@H](C)CO)C(=O)c2cc(C#Cc3ccccc3F)cnc2O[C@H]1CN(C)S(=O)(=O)c1ccccc1 | – | – | 121 | 110 | – | – | 25
Cc1ccc(S(=O)(=O)N(C)C[C@@H]2Oc3ncc(C#CCC(C)C)cc3C(=O)N([C@H](C)CO)C[C@H]2C)cc1 | · | – | 122! | 103 | – | – | 85
COc1ccc(CN(C)C[C@H]2OCCCC[C@@H](C)Oc3ccc(NC(=O)Nc4ccc(OC)cc4)cc3C(=O)N([C@H](C)CO)C[C@@H]2C)cc1 | – | · | – | · | · | · | ·
CC(C)CC#Cc1cnc2c(c1)C(=O)N([C@@H](C)CO)C[C@@H](C)[C@H](CN(C)S(C)(=O)=O)O2 | – | – | – | · | · | · | ·
SMILES | IDH1 R132H inh | KDM4C inh | T cruzi growth-1 | T cruzi growth-2 | T cruzi growth-3 | NIH3T3 tox | NIH3T3 tox 2
C[C@@H]1CCCCO[C@@H](CN(C)S(=O)(=O)c2cccs2)[C@@H](C)CN([C@@H](C)CO)C(=O)c2cc(NS(=O)(=O)c3ccc(Cl)cc3)ccc2O1 | – | – | – | · | · | · | ·
COc1ccc(CN(C)C[C@H]2Oc3c(NC(=O)c4nc5ccccc5s4)cccc3C(=O)N([C@H](C)CO)C[C@@H]2C)cc1 | – | – | ? | – | – | – | –
C[C@@H]1CN([C@H](C)CO)S(=O)(=O)c2ccc(-c3cccc(F)c3)cc2O[C@@H]1CN(C)S(=O)(=O)c1ccc(F)cc1 | · | – | 98.4 | 99.8 | – | 46.6 | 46.7
O=C(NCc1ccccn1)C1CCCN(S(=O)(=O)c2ccc(F)cc2)C1 (stereo unspecified) | – | · | · | · | · | · | ·
C[C@H]1CCCCO[C@@H](CN(C)Cc2ccccc2)[C@@H](C)CN([C@@H](C)CO)C(=O)c2cc(NS(=O)(=O)c3ccc(Cl)cc3)ccc2O1 | – | – | 110 | 100 | – | – | 103
C[C@H](CO)N1C[C@H](C)[C@@H](CN(C)C)Oc2ncc(C#Cc3ccccc3F)cc2C1=O | – | – | – | · | · | · | ·
COc1ccc(C(=O)CSc2nnc(-c3ccc(Cl)cc3)n2-c2ccc(OC)cc2)cc1 | – | · | · | · | · | · | ·
C[C@@H]1CCCCO[C@@H](CN(C)C(=O)Nc2ccc(C(F)(F)F)cc2)[C@@H](C)CN([C@H](C)CO)C(=O)c2cc(NC(=O)c3ccccc3)ccc2O1 | – | – | – | · | · | · | ·
C[C@H]1CN([C@@H](C)CO)S(=O)(=O)c2ccc(-c3cccc(F)c3)cc2O[C@@H]1CN(C)S(C)(=O)=O | – | – | – | · | · | · | ·
CS(=O)(=O)N(CC(=O)Nc1ccc2ccccc2c1)c1ccc(F)cc1 | – | · | · | · | · | · | ·
CC1(C)CC(=O)c2c(O)cc(OCC(=O)c3ccccc3)cc2O1 | – | · | · | · | · | · | ·
CN(CC(=O)Nc1ncn[nH]1)S(=O)(=O)c1ccc2ccccc2c1 | – | · | · | · | · | · | ·
Cn1cnc(S(=O)(=O)N2CC[C@@H]3[C@H]2c2cc(-c4ccc(F)cc4)ccc2N[C@@H]3CO)c1 | · | – | – | · | · | · | ·
Cc1ccc(N(CC(=O)Nc2ccccc2-c2ccccc2)S(C)(=O)=O)cc1 | – | · | · | · | · | · | ·
CC(=O)c1cccc(NC(=O)C2CCCN(S(=O)(=O)c3ccc(Cl)cc3)C2)c1 (stereo unspecified) | – | · | · | · | · | · | ·
C[C@H]1CCCCO[C@H](CN(C)Cc2ccncc2)[C@@H](C)CN([C@@H](C)CO)C(=O)c2cc(NC(=O)Cc3ccccc3)ccc2O1 | · | – | – | · | · | · | ·
COc1cccc(NC(=O)Cn2cnc3c2c(=O)n(C)c(=O)n3C)c1 | – | · | · | · | · | · | ·
